Measured values published in ChEMBL document CHEMBL4145650, “Napabucasin and Related Heterocycle-Fused Naphthoquinones as STAT3 Inhibitors with Antiproliferative Activity against Cancer Cells” (J Nat Prod, 2018).
Each block holds one molecule with its values, some of them ahead of it. Active and inactive are the calls of the source. The rule behind the calls is not given here.

Key:
[1] = target: T1, Signal transducer and activator of transcription 3 (Homo sapiens, UniProt P40763); test: Inhibition of STAT3 phosphorylation at Y705 in human MDA-MB-231 cells assessed as reduction in ratio of phosphorylated STAT3 to total STAT3 level after 4 hrs by HTRF assay; format: cell-based
Procedure, shortened: (§1)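 MDA-MB-231 cells (10^5/well) were left to adhere overnight, serum-starved for 4 h in DMEM, then treated with 0.1–30 μmol/L compound (0.5% final DMSO) for 4 h at 37 °C. Lysates were incubated 24 h at room temperature with Eu-cryptate/d2 antibody pairs for phospho-STAT3 (Y705) or total STAT3. The 665/620 nm HTRF ratio was taken and phospho/total normalized. EC50 was obtained by nonlinear regression.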

MDA-MB-231 [2] = test: Cell cycle arrest in human MDA-MB-231 cells assessed as accumulation at G1 phase at 30 uM measured after 24 hrs by propidium iodide staining based flow cytometry (reference value: 62%); format: functional
[3] = target: T1, Signal transducer and activator of transcription 3; test: Binding affinity to STAT3 in human MDA-MB-231 cells at 100 uM treated for 1 hr followed by thermolysin addition measured after 30 mins by DARTS-Western blot analysis; format: cell-based
Procedure, shortened: (§2)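 A nondenaturing lysate of MDA-MB-231 cells (M-PER with protease and phosphatase inhibitors) was incubated with compound at 100 μmol/L or DMSO for 1 h at room temperature in the dark. TNC buffer pH 8.0 was added, then thermolysin (1:3000 of protein) for 30 min at room temperature; undigested controls were kept. Run on SDS-PAGE with 10 μg protein per lane, then Western blot with anti-STAT3.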

MDA-MB-231 [4] = test: Cell cycle arrest in human MDA-MB-231 cells assessed as accumulation at S phase at 30 uM measured after 24 hrs by propidium iodide staining based flow cytometry (reference value: 12%); format: functional
K562 [5] = test: Antiproliferative activity against human K562 cells measured after 48 hrs by MTT assay; format: functional, cell-based; settings: K562, 48 h
Procedure, shortened: (§3)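 Cells kept in 10% FBS medium with penicillin/streptomycin/L-glutamine at 37 °C, 5% CO2 (MDA-MB-231 in DMEM, K562 in RPMI 1640). Viability read by MTT reduction to formazan after 48 h of exposure. IC50 obtained by nonlinear regression against vehicle control, given as mean ±SD of three independent experiments (n = 2 where footnoted).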

MDA-MB-231 [6] = test: Induction of apoptosis in human MDA-MB-231 cells assessed as viable cells at 10 umol/L measured after 6 hrs by annexin-V-FITC/7-AAD staining based flow cytometric analysis (reference value: 97 to 98%); format: functional; settings: MDA-MB-231, 6 h, read-out: Activity
MDA-MB-231 [7] = test: Cell cycle arrest in human MDA-MB-231 cells assessed as accumulation at G2 phase at 10 uM measured after 24 hrs by propidium iodide staining based flow cytometry (reference value: 23%); format: functional
K562 [8] = test: Induction of superoxide generation in human K562 cells at 5 umol/L measured after 24 hrs in presence of NQO1 inhibitor dicoumarol by DHE staining based flow cytometry; format: functional, cell-based
Procedure, shortened: (§4)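 Cells were treated with compound at 5 μmol/L or DMSO for 24 h, with or without dicoumarol preincubation (5 μmol/L, 30 min), then stained with DHE for 30 min. 2-OH-DHE fluorescence was read by flow cytometry and expressed relative to vehicle control. At least three independent measurements.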

MDA-MB-231 [9] = test: Induction of superoxide generation in human MDA-MB-231 cells at 5 umol/L measured after 24 hrs by DHE staining based flow cytometry; format: functional, cell-based; procedure, shortened: as §4
MDA-MB-231 [10] = test: Induction of apoptosis in human MDA-MB-231 cells assessed as viable cells at 10 umol/L measured after 4 hrs by annexin-V-FITC/7-AAD staining based flow cytometric analysis (reference value: 97 to 98%); format: functional; settings: MDA-MB-231, 4 h, read-out: Activity
MDA-MB-231 [11] = test: Cell cycle arrest in human MDA-MB-231 cells assessed as accumulation at G1 phase at 10 uM measured after 24 hrs by propidium iodide staining based flow cytometry (reference value: 62%); format: functional
MDA-MB-231 [12] = test: Induction of superoxide generation in human MDA-MB-231 cells at 5 umol/L measured after 24 hrs in presence of NQO1 inhibitor dicoumarol by DHE staining based flow cytometry; format: functional, cell-based; procedure, shortened: as §4
MDA-MB-231 [13] = test: Induction of apoptosis in human MDA-MB-231 cells assessed as viable cells at 10 umol/L measured after 8 hrs by annexin-V-FITC/7-AAD staining based flow cytometric analysis (reference value: 97 to 98%); format: functional; settings: MDA-MB-231, 8 h, read-out: Activity
MDA-MB-231 [14] = test: Cell cycle arrest in human MDA-MB-231 cells assessed as accumulation at G2 phase at 3 uM measured after 24 hrs by propidium iodide staining based flow cytometry (reference value: 23%); format: functional
MDA-MB-231 [15] = test: Cell cycle arrest in human MDA-MB-231 cells assessed as accumulation at sub-G0 phase at 1 uM measured after 24 hrs by propidium iodide staining based flow cytometry (reference value: 3%); format: functional
MDA-MB-231 [16] = test: Cell cycle arrest in human MDA-MB-231 cells assessed as accumulation at sub-G0 phase at 30 uM measured after 24 hrs by propidium iodide staining based flow cytometry (reference value: 3%); format: functional
[17] = target: T1, Signal transducer and activator of transcription 3; test: Binding affinity to STAT3 in human MDA-MB-231 cells at 100 uM measured after 1 hr by DARTS-Western blot analysis; format: cell-based; procedure, shortened: as §2
MDA-MB-231 [18] = test: Cell cycle arrest in human MDA-MB-231 cells assessed as accumulation at S phase at 10 uM measured after 24 hrs by propidium iodide staining based flow cytometry (reference value: 12%); format: functional
MDA-MB-231 [19] = test: Cell cycle arrest in human MDA-MB-231 cells assessed as accumulation at S phase at 3 uM measured after 24 hrs by propidium iodide staining based flow cytometry (reference value: 12%); format: functional
MDA-MB-231 [20] = test: Cell cycle arrest in human MDA-MB-231 cells assessed as accumulation at sub-G0 phase at 3 uM measured after 24 hrs by propidium iodide staining based flow cytometry (reference value: 3%); format: functional
MDA-MB-231 [21] = test: Induction of apoptosis in human MDA-MB-231 cells assessed as viable cells at 10 umol/L measured after 2 hrs by annexin-V-FITC/7-AAD staining based flow cytometric analysis (reference value: 97 to 98%); format: functional; settings: MDA-MB-231, 2 h, read-out: Activity
MDA-MB-231 [22] = test: Cell cycle arrest in human MDA-MB-231 cells assessed as accumulation at sub-G0 phase at 10 uM measured after 24 hrs by propidium iodide staining based flow cytometry (reference value: 3%); format: functional
MDA-MB-231 [23] = test: Cell cycle arrest in human MDA-MB-231 cells assessed as accumulation at G2 phase at 30 uM measured after 24 hrs by propidium iodide staining based flow cytometry (reference value: 23%); format: functional
MDA-MB-231 [24] = test: Cell cycle arrest in human MDA-MB-231 cells assessed as accumulation at G1 phase at 1 uM measured after 24 hrs by propidium iodide staining based flow cytometry (reference value: 62%); format: functional
MDA-MB-231 [25] = test: Induction of apoptosis in human MDA-MB-231 cells assessed as viable cells at 10 umol/L measured after 24 hrs by annexin-V-FITC/7-AAD staining based flow cytometric analysis (reference value: 97 to 98%); format: functional; settings: MDA-MB-231, 24 h, read-out: Activity
MDA-MB-231 [26] = test: Effect on total STAT3 level in human MDA-MB-231 cells at 0.1 to 30 umol/L after 4 hrs by HTRF assay; format: cell-based; settings: mda-mb-231, 4 h; procedure, shortened: as §1
MDA-MB-231 [27] = test: Cell cycle arrest in human MDA-MB-231 cells assessed as accumulation at S phase at 1 uM measured after 24 hrs by propidium iodide staining based flow cytometry (reference value: 12%); format: functional
MDA-MB-231 [28] = test: Induction of apoptosis in human MDA-MB-231 cells assessed as early apoptotic cells at 10 umol/L measured after 24 hrs by annexin-V-FITC/7-AAD staining based flow cytometric analysis relative to control; format: functional
MDA-MB-231 [29] = test: Induction of apoptosis in human MDA-MB-231 cells assessed as late apoptotic cells at 10 umol/L measured after 24 hrs by annexin-V-FITC/7-AAD staining based flow cytometric analysis relative to control; format: functional
MDA-MB-231 [30] = test: Cell cycle arrest in human MDA-MB-231 cells assessed as accumulation at G1 phase at 3 uM measured after 24 hrs by propidium iodide staining based flow cytometry (reference value: 62%); format: functional
[31] = target: T1, Signal transducer and activator of transcription 3; test: Inhibition of STAT3 phosphorylation at Y705 in human MDA-MB-231 cells after 4 hrs by HTRF assay; format: cell-based; procedure, shortened: as §1
MDA-MB-231 [32] = test: Antiproliferative activity against human MDA-MB-231 cells measured after 48 hrs by MTT assay; format: functional, cell-based; settings: MDA-MB-231, 48 h; procedure, shortened: as §3
MDA-MB-231 [33] = test: Cell cycle arrest in human MDA-MB-231 cells assessed as accumulation at G2 phase at 1 uM measured after 24 hrs by propidium iodide staining based flow cytometry (reference value: 23%); format: functional

T1 sequence (P40763 whole entry): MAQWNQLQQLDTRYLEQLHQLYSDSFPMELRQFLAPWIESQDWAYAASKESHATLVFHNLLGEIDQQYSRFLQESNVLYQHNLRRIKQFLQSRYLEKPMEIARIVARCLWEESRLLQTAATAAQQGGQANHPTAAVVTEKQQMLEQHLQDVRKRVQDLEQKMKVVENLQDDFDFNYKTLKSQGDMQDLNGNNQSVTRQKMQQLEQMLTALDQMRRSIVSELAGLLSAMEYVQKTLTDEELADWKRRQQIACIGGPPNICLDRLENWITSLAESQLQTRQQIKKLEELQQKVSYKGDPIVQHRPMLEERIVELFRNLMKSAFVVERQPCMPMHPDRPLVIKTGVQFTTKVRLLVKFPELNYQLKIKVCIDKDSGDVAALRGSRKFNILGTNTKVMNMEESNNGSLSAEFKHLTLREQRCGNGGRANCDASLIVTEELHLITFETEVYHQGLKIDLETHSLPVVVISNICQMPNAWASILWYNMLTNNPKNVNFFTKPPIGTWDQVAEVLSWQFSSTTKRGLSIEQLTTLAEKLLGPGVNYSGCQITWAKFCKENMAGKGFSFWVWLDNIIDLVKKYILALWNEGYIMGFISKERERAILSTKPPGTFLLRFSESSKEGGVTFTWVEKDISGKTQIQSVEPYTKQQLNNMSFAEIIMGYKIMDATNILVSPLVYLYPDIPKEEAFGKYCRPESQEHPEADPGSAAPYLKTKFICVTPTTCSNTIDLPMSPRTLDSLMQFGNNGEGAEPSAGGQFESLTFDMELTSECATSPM

EC50 [1]: 1900 nM | Activity [3]: Active | IC50 (K562 [5]): 1000 nM | Activity [17]: inactive | EC50 [31]: 2000 nM | IC50 (MDA-MB-231 [32]): 2100 nM
Compound: CC(=O)c1cc2c(o1)C(=O)c1ccccc1C2=O [NAPABUCASIN]
Activity (MDA-MB-231 [2]): 56% | Activity (MDA-MB-231 [4]): 15% | viability at 10 µM (MDA-MB-231 [6]): 96% | Activity (MDA-MB-231 [7]): 26% | Activity (K562 [8]): inactive | Activity (MDA-MB-231 [9]): Active | viability at 10 µM (MDA-MB-231 [10]): 97% | Activity (MDA-MB-231 [11]): 56% | Activity (MDA-MB-231 [12]): Active | viability at 10 µM (MDA-MB-231 [13]): 94% | Activity (MDA-MB-231 [14]): 25% | Activity (MDA-MB-231 [15]): 5% | Activity (MDA-MB-231 [16]): 3% | Activity (MDA-MB-231 [18]): 14% | Activity (MDA-MB-231 [19]): 15% | Activity (MDA-MB-231 [20]): 5% | viability at 10 µM (MDA-MB-231 [21]): 97% | Activity (MDA-MB-231 [22]): 4% | Activity (MDA-MB-231 [23]): 26% | Activity (MDA-MB-231 [24]): 60% | viability at 10 µM (MDA-MB-231 [25]): 62% | Activity (MDA-MB-231 [26]): Non-Toxic | Activity (MDA-MB-231 [27]): 13% | Activity (MDA-MB-231 [28]): 20% | Activity (MDA-MB-231 [29]): 19% | Activity (MDA-MB-231 [30]): 56% | Activity (MDA-MB-231 [33]): 22%

IC50 (K562 [5]): 5200 nM | IC50 (MDA-MB-231 [32]): > 10000 nM
Compound: O=C1c2ccccc2C(=O)c2occc21

Compound: CC(C)=CCC1=C(O)C(=O)c2ccccc2C1=O [LAPACHOL]
IC50 (K562 [5]): > 10000 nM | IC50 (MDA-MB-231 [32]): > 10000 nM
